According to ChEMBL document CHEMBL3414513, “Synthesis and biological evaluation of betulonic acid derivatives as antitumor agents” (Eur J Med Chem, 2015):
pIC50: −log10 of the molar value. Activity calls are given as the source filed them. No cut-off for these calls is given here.

Tests used:
MCF7 [1] = test: Cytotoxicity against human MCF7 cells after 72 hrs by MTT assay; assay type: functional, cell-based
Outline: (§1)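 Cancer lines grown in RPMI 1640 with 10% heat-inactivated FBS, 37 °C, 5% CO2. Cells trypsinized at 80-90% confluence, seeded at 2×10^3/well overnight, then given compounds (DMSO stocks diluted in medium) at various concentrations for 72 h at 37 °C. Controls: 0.1% DMSO negative, adriamycin positive. MTT (5 mg/ml) added for 4 h, formazan dissolved in SDS 12 h, A595 read. IC50 from dose-response curves.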

Bcap37 [2] = test: Cytotoxicity against human Bcap37 cells after 72 hrs by MTT assay; assay type: functional, cell-based; outline: as §1
PC-3 [3] = test: Selectivity index, ratio of IC50 for mouse NIH/3T3 cells to IC50 for human PC3 cells; assay type: functional
Outline: (§2)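 Index is the IC50 in normal NIH3T3 cells divided by the IC50 in each cancer line. […] HCPT and adriamycin were used as positive controls.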

A-375 [4] = test: Selectivity index, ratio of IC50 for mouse NIH/3T3 cells to IC50 for human A375 cells; assay type: functional; outline: as §2
MGC-803 [5] = test: Induction of apoptosis in human MGC803 cells assessed as apoptosis ratio at 10 uM after 36 hrs by Annexin V-FITC/propidium iodide staining-based flow cytometric analysis; assay type: functional
Outline: (§3)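 MGC-803 cells were treated at 10 µM, with 36 h among the time points; HCPT 10 µM served as positive control. Cells at 1×10^6/mL were washed in cold PBS and resuspended in 500 µL binding buffer. Staining used 5 µL Annexin V-FITC plus 5 µL PI for 20 min in the dark, then flow cytometry. Apoptosis ratio is early plus late apoptotic quadrants.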

Bcap37 [6] = test: Selectivity index, ratio of IC50 for mouse NIH/3T3 cells to IC50 for human Bcap37 cells; assay type: functional; outline: as §2
MGC-803 [7] = test: Induction of apoptosis in human MGC803 cells at 10 uM by Annexin V-FITC/propidium iodide staining-based flow cytometric analysis; assay type: functional, cell-based; details: TDE = time-dependent effect; outline: as §3
MGC-803 [8] = test: Selectivity index, ratio of IC50 for mouse NIH/3T3 cells to IC50 for human MGC803 cells; assay type: functional; outline: as §2
MGC-803 [9] = test: Induction of apoptosis in human MGC803 cells assessed as activation of caspase-3 using Ac-[…]-pNA as probe at 2.5 to 10 uM after 12 hrs; assay type: functional, cell-based
Outline: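 MGC-803 cells were treated at 2.5, 5 or 10 µM for 12 h. Cells (1×10^6/mL) were washed in cold PBS, lysed on ice for 25 min and spun at 18000 g for 15 min. Supernatant was mixed with reaction buffer and Ac-[…]-pNA and incubated at 37 °C for 2-3 h in the dark. A405 was read against a lysis/reaction buffer blank.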

MCF7 [10] = test: Selectivity index, ratio of IC50 for mouse NIH/3T3 cells to IC50 for human MCF7 cells; assay type: functional; outline: as §2
MGC-803 [11] = test: Induction of apoptosis in human MGC803 cells assessed as necrotic cells at 5 uM after 12 to 48 hrs by acridine orange/ethidium bromide staining-based fluorescence microscopic analysis; assay type: functional, cell-based
Outline: (§4)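 MGC-803 cells at 5×10^4 cells/mL were seeded in 6-well plates. Medium was replaced with fresh medium plus 10% FBS containing compound, 5 µM for 12-48 h. Controls: HCPT 10 µM for 48 h, DMSO. Cells were washed with PBS and the coverslip was inverted onto 20 µL AO/EB stain (100 µg/mL). Fluorescence microscopy scored live, early apoptotic, late apoptotic and necrotic nuclei.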

MGC-803 [12] = test: Cytotoxicity against human MGC803 cells after 72 hrs by MTT assay; assay type: functional, cell-based; outline: as §1
MGC-803 [13] = test: Induction of apoptosis in human MGC803 cells at 5 uM after 12 to 48 hrs by acridine orange/ethidium bromide staining-based fluorescence microscopic analysis; assay type: functional, cell-based; outline: as §4
A-375 [14] = test: Cytotoxicity against human A375 cells after 72 hrs by MTT assay; assay type: functional, cell-based; outline: as §1
MGC-803 [15] = test: Induction of apoptosis in human MGC803 cells assessed as activation of caspase-9 using Ac-LEHD-pNA as probe at 2.5 to 10 uM after 12 hrs; assay type: functional, cell-based
Outline: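 MGC-803 cells were treated at 2.5, 5 or 10 µM for 12 h. Cells were lysed on ice for 25 min and spun at 16000 g for 15 min. Supernatant was mixed with reaction buffer and Ac-LEHD-pNA and incubated at 37 °C for 2-3 h in the dark. A405 was read against a buffer blank.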

PC-3 [16] = test: (§5) Cytotoxicity against human PC3 cells after 72 hrs by MTT assay; assay type: functional, cell-based
Outline: (§6)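 Cells trypsinized at 80-90% confluence, seeded at 2×10^3/well overnight, then given compounds (DMSO stocks diluted in medium) at various concentrations for 72 h at 37 °C. Controls: 0.1% DMSO negative, adriamycin positive. MTT (5 mg/ml) added for 4 h, formazan dissolved in SDS 12 h, A595 read. IC50 from dose-response curves.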

[17] = as §5; assay type: functional, cell-based; details: PC-3, 72 h; outline: as §6
MGC-803 [18] = test: Induction of apoptosis in human MGC803 cells assessed as DNA fragmentation at 5 uM after 12 to 48 hrs by TUNEL assay; assay type: functional, cell-based
Outline: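 MGC-803 cells (5×10^4 cells/mL, 6-well) were exposed at 5 µM for 12-48 h. Controls: HCPT 10 µM for 48 h, DMSO. Colorimetric TUNEL: fixed in 4% paraformaldehyde 40 min, permeabilized on ice, endogenous peroxidase quenched with 0.3% H2O2/methanol 20 min. Then TdT plus biotin-dUTP 60 min at 37 °C, streptavidin-HRP 30 min, DAB 10 min. Brown precipitate scored by light microscopy.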

MGC-803 [19] = test: Induction of apoptosis in human MGC803 cells assessed as appearance of compact condensed and crescent shaped cells at 5 uM after 12 to 48 hrs by Hoechst 33258 staining-based fluorescence microscopic analysis; assay type: functional, cell-based
Outline: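 MGC-803 cells (5×10^4 cells/mL, 6-well plates) were treated at 5 µmol/L for 12-48 h in fresh medium with 10% FBS. Controls: HCPT 10 µM for 48 h, DMSO. Cells were fixed in 4% paraformaldehyde for 10 min and stained with Hoechst 33258 for 5 min. Fluorescence microscopy used 350 nm excitation and 460 nm emission.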

[20] = Upregulation of Bax expression in human MGC803 cells at 2.5 to 10 uM after 12 hrs by Western blot analysis; assay type: functional, cell-based; details: MGC-803
Outline: (§7)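 MGC-803 cells were treated at 2.5, 5 or 10 µM for 12 h, then collected. Western blots were probed with anti-p53 and anti-Bax (1:500 to 1:1000), with β-actin as loading reference.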

[21] = Upregulation of p53 expression in human MGC803 cells at 2.5 to 10 uM after 12 hrs by Western blot analysis; assay type: functional, cell-based; details: MGC-803; outline: as §7

With `C=C(C)[C@@H]1CC[C@]2(C(=O)OCCCCN3CCCCC3)CC[C@]3(C)[C@H](CC[C@@H]4[C@@]5(C)CCC(=O)C(C)(C)[C@@H]5CC[C@]43C)[C@@H]12` the Activity (MCF7 [1]) was “Dose-dependent effect”, the pIC50 (MCF7 [1]; MCF7, 72 h) was 5.28 and the Activity (Bcap37 [2]) was “Dose-dependent effect”. For the same compound, the pIC50 (Bcap37 [2]; Bcap37, 72 h) was 5.38, the “Ratio IC50” value (PC-3 [3]) was 4.75 and the “Ratio IC50” value (A-375 [4]) was 3.41. The Activity (MGC-803 [5]) was 28.33%, the “Ratio IC50” value (Bcap37 [6]) was 6.33 and the Activity (MGC-803 [7]) was “tde”. The “Ratio IC50” value (MGC-803 [8]) was 7.38, the Activity (MGC-803 [9]) was “Active” and the “Ratio IC50” value (MCF7 [10]) was 5.11. The Activity (MGC-803 [11]) was “inactive”, the Activity (MGC-803 [12]) was “Dose-dependent effect” and the pIC50 (MGC-803 [12]; MGC-803, 72 h) was 5.44. For the same compound, the Activity (MGC-803 [13]) was “Active”, the Activity (A-375 [14]) was “Dose-dependent effect” and the pIC50 (A-375 [14]; A-375, 72 h) was 5.11. The Activity (MGC-803 [15]) was “Active”, the Activity (PC-3 [16]) was “Dose-dependent effect” and the pIC50 [17] was 5.25. For the same compound, the Activity (MGC-803 [18]) was “Active”, the Activity (MGC-803 [19]) was “Active” and the Activity [20] was “Active”. The Activity [21] was “Active”.
